{
  "source": "paper PMC7012720",
  "about": "(Journal of inorganic biochemistry, 2019)",
  "key": {"HeLa (cervical cancer)": {"tested_on": "HeLa (cervical cancer)", "details": "cited from earlier work"}, "MDA-MD-231 (breast CSC)": {"tested_on": "MDA-MD-231 (breast CSC)", "details": "cited from earlier work"}, "Log": {"test": "Log", "type": "physicochemical", "details": "for Estimated Log(Do/w) of protonation state: best fit of Figures 2–4, error +/− 0.2", "outline": "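Modified shake-flask method in the dark, using 0.1 M acetate (pH 4.00–5.25) or 0.1 M phosphate (pH 5.8–8.0) buffer. Octanol and buffer were mutually pre-saturated for 24 h. Test compound (200 μM) in buffer-saturated octanol was stirred 1:1 with octanol-saturated buffer for 24 h at ambient temperature. The filtered aqueous phase was quantified by UV-Vis. logD = log([Ru]org/[Ru]aq), quadruplicate mean. Per-species values were fitted from pKa-based fractions.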"}, "[1]": {"test": "Mole fractions of protonation states calculated from pKa values", "type": "physicochemical"}, "MCF10A (normal)": {"tested_on": "MCF10A (normal)", "details": "cited from earlier work"}, "MCF7 (breast cancer)": {"tested_on": "MCF7 (breast cancer)", "details": "cited from earlier work"}, "[2]": {"details": "standard deviation in parenthesis; cited from earlier work"}, "[3]": {"details": "read-out: IC50 light, irradiation for one hour with blue light (450 nm)"}},
  "note": "Where “and” joins values, the source holds several entries; their conditions need not be identical. Equal entries are not always repeated. Where two headings read alike, the source gives them in different places.",
  "data": [
    {"substance": "[(bipy)2Ru(6,6’-dhbp)]^2+ [Compound 1A]", "values": [
      {"measurement": "PI (phototoxicity index, IC50 dark / IC50 light)", "setting": "HeLa (cervical cancer)", "result": 0.73},
      {"measurement": "IC50", "setting": "HeLa (cervical cancer); read-out: IC50 dark, dark", "result": 148, "unit": "µM"},
      {"measurement": "IC50", "setting": "HeLa (cervical cancer); [3]", "result": 202, "unit": "µM"},
      {"measurement": "PI (phototoxicity index, IC50 dark / IC50 light)", "setting": "MDA-MD-231 (breast CSC); MDA-MD-231", "result": 3.5},
      {"measurement": "IC50", "setting": "MDA-MD-231 (breast CSC); read-out: IC50 dark, MDA-MD-231, dark", "result": 1010, "unit": "µM"},
      {"measurement": "IC50", "setting": "MDA-MD-231 (breast CSC); read-out: IC50 light, MDA-MD-231, irradiation for one hour with blue light (450 nm)", "result": 290, "unit": "µM"},
      {"measurement": "Estimated Log(Do/w) of protonation state", "setting": "Log; Acidic Form (XA)", "result": "−0.1"},
      {"measurement": "Estimated Log(Do/w) of protonation state", "setting": "Log; Basic Form (XB)", "result": 1.6},
      {"measurement": "Estimated Log(Do/w) of protonation state", "setting": "Log; Monoprotic Acid", "result": 0.9},
      {"measurement": "Increase of Log(Do/w) from acidic form (XA) to basic form (XB)", "setting": "Log; orders of magnitude / log units, listed as 1", "result": "~ 1.7 and 1.7"},
      {"measurement": "Log(Do/w)", "setting": "Log; pH 4.00, 0.1M Acetate Buffer", "result": "0.04(3)"},
      {"measurement": "Log(Do/w)", "setting": "Log; pH 5.00, 0.1M Acetate Buffer", "result": "0.11(2)"},
      {"measurement": "Log(Do/w)", "setting": "Log; pH 6.00, 0.1M Phosphate Buffer", "result": "0.57(2)"},
      {"measurement": "Log(Do/w)", "setting": "Log; pH 6.60, 0.1M Phosphate Buffer", "result": "1.10(2)"},
      {"measurement": "Log(Do/w)", "setting": "Log; pH 7.00, 0.1M Phosphate Buffer", "result": "1.18(1)"},
      {"measurement": "Log(Do/w)", "setting": "Log; pH 7.40, 0.1M Phosphate Buffer", "result": "1.36(1)"},
      {"measurement": "Log(Do/w)", "setting": "Log; pH 8.00, 0.1M Phosphate Buffer", "result": "1.39(2)"},
      {"measurement": "Proportion of monoprotic species", "setting": "[1]; pH 6.0 to 6.6", "result": "80–83%"},
      {"measurement": "Mole fraction of acidic form (XA)", "setting": "[1]; pH 7.4", "result": "~0.003"},
      {"measurement": "Mole fraction of monoprotic species", "setting": "[1]; pH 7.4", "result": "~0.42"},
      {"measurement": "PI (phototoxicity index, IC50 dark / IC50 light)", "setting": "MCF10A (normal)", "result": ">2.4"},
      {"measurement": "IC50", "setting": "MCF10A (normal); read-out: IC50 dark, dark", "result": "> 500", "unit": "µM"},
      {"measurement": "IC50", "setting": "MCF10A (normal); [3]", "result": 210, "unit": "µM"},
      {"measurement": "PI (phototoxicity index, IC50 dark / IC50 light)", "setting": "MCF7 (breast cancer); MCF7", "result": "~1"},
      {"measurement": "IC50", "setting": "MCF7 (breast cancer); read-out: IC50 dark, MCF7, dark", "result": "> 500", "unit": "µM"},
      {"measurement": "IC50", "setting": "MCF7 (breast cancer); read-out: IC50 light, MCF7, irradiation for one hour with blue light (450 nm)", "result": "> 500", "unit": "µM"},
      {"measurement": "pKa1", "setting": "[2]", "result": 5.26},
      {"measurement": "pKa2", "setting": "[2]", "result": 7.27},
      {"measurement": "pKa avg", "setting": "[2]", "result": 6.3}
    ]}
  ]
}
